Published values gathered from unrelated publications.
Protocols differ between the studies behind these lines.
CHEK2: Serine/threonine-protein kinase Chk2 (CHEK2, Homo sapiens, UniProt O96017)
CHEK2 R145W: Serine/threonine-protein kinase Chk2 (CHEK2, Homo sapiens, UniProt O96017, R145W)

SMILES | target | test | conditions | measurement | value
Cc1ccc(C(=O)NCc2ccsc2)cc1C#Cc1cn(C(C)C)c2ncnc(N)c12 | CHEK2 | enzyme activity, inhibitor | 1 µM | activity vs control | 109%
CCCOc1ccc(OC)c(F)c1C(=O)c1ccc(C(=O)N[C@@H]2CNC[C@H]2NC(=O)c2ccc3[nH]ncc3c2)cc1 | Serine/threonine-protein kinase Chk2 (CHEK2, Homo sapiens, UniProt O96017, I157T) | enzyme activity, inhibitor | 10 µM | remaining activity | 16%
Cn1c2c(c3ccc(Cl)c(Cl)c31)C(C#N)C1(CCOCC1)NC2=O (stereo not shown) | CHEK2 | thermal stability, DSF | 10 µM | ΔTm | -0.3 °C
Nc1ncnc2occ(-c3ccc(NC(=O)Nc4cc(C(F)(F)F)ccc4F)cc3)c12 | CHEK2 | cell-free assay, inhibitor | 20 µM | remaining signal | 13%
Cc1ccc(Nc2nccc(N(C)c3ccc4c(C)n(C)nc4c3)n2)cc1S(N)(=O)=O | CHEK2 R145W | enzyme activity, inhibitor | 10 µM | inhibition | 28%
C[S+]([O-])c1ccc(-c2nc(-c3ccncc3)c(-c3ccc(F)cc3)[nH]2)cc1 (stereo not shown) | CHEK2 | cell-free assay | 0.5 µM | remaining signal | 99.6%
CN([C@@H]1CCc2c(CC(=O)O)c3ccccc3n2C1)S(=O)(=O)c1ccc(F)cc1 | CHEK2 | cell-free assay, competition with immobilised ligand | 1 µM | remaining binding | 100%
COc1cc2nccc(Oc3ccc(NC(=O)Nc4ccc(F)cc4F)c(F)c3)c2cc1OC | CHEK2 | thermal stability, DSF | 10 µM | ΔTm | 5 to 10 °C
Cc1cc(NC(=O)c2cccc3cc(-c4cccc5[nH]nc(N)c45)ccc23)ccc1F | CHEK2 R145W | enzyme activity, inhibitor | 0.1 µM | activity vs control | 99%
Cc1ccc(NC(=O)c2ccc(CN3CCN(C)CC3)cc2)cc1Nc1nc(-c2cccnc2)cs1 | CHEK2 | cell-free assay | 0.5 µM | remaining signal | 101%
CS(=O)(=O)N1CCCC(NC(=O)[C@H](CCC2CCCCC2)NC(=O)c2ccc(CNc3ncnc4c3nnn4-c3ccccc3)cc2)C1 (stereo partly shown) | CHEK2 | cell-free assay, competition with immobilised ligand | 0.1 µM | remaining binding | 100%
CC1(C)NC(=O)c2[nH]c3c(Cl)c(Cl)ccc3c2C1C#N (stereo not shown) | CHEK2 | thermal stability, DSF | 10 µM | ΔTm | -0.1 °C
CCOCCn1cc(C(=O)Nc2ccc(-n3nc(-c4cccnc4)cc3C(F)(F)F)cn2)ccc1=O | CHEK2 | cell-free assay, competition with immobilised ligand | 1 µM | remaining binding | 0%
C#Cc1cccc(Nc2ncnc3cc(OCCOC)c(OCCOC)cc23)c1 | CHEK2 | cell-free assay | 0.5 µM | remaining signal | 100%
N#CC1c2c([nH]c3c(Cl)c(Cl)ccc23)C(=O)NC12CCCCC2 (racemic) | CHEK2 | thermal stability, DSF | 10 µM | ΔTm | 0.1 °C
CCCCN(CCCC)C(=O)CN1C[C@H](c2cc(OC)c3c(c2)OCO3)[C@@H](C(=O)O)[C@@H]1CC(C)(C)CCC | CHEK2 | cell-free assay, competition with immobilised ligand | 1 µM | remaining binding | 100%
CCC1(CC)NC(=O)c2c(c3ccc(Cl)c(Cl)c3n2C)C1C#N (stereo not shown) | CHEK2 | thermal stability, DSF | 10 µM | ΔTm | -0.2 °C
CC(=O)C1=C(C)N(c2cccc(C(F)(F)F)c2)C(=O)N[C@@H]1c1ccc(C#N)nc1 | CHEK2 | cell-free assay, competition with immobilised ligand | 1 µM | remaining binding | 85.6%
CCN(CC)CCNC(=O)c1c(C)[nH]c(/C=C2\C(=O)Nc3ccc(F)cc32)c1C | CHEK2 | cell-free assay | 0.5 µM | remaining signal | 7.13%
CN([C@@H]1CCc2c(CC(=O)O)c3cc(S(C)(=O)=O)ccc3n2C1)S(=O)(=O)c1ccc(F)cc1 | CHEK2 | cell-free assay, competition with immobilised ligand | 1 µM | remaining binding | 100%
Cn1c2c(c3ccccc31)C(C#N)C(C)(C)NC2=O (stereo not shown) | CHEK2 | thermal stability, DSF | 10 µM | ΔTm | 0.8 °C
O=C(Nc1cccnn1)N1CC(C/C=C/c2cncc(Oc3ccc(C(F)(F)F)cn3)n2)C1 | CHEK2 | cell-free assay, competition with immobilised ligand | 1 µM | remaining binding | 100%
CNC(=O)c1cc(Oc2ccc(NC(=O)Nc3ccc(Cl)c(C(F)(F)F)c3)cc2)ccn1 | CHEK2 | enzyme activity, inhibitor | 10 µM | inhibition | 6%
COc1cc(Nc2c(C#N)cnc3cc(OCCCN4CCN(C)CC4)c(OC)cc23)c(Cl)cc1Cl | CHEK2 | cell-free assay | 0.5 µM | remaining signal | 21.7%
Cn1c2c(c3ccc(Cl)c(Cl)c31)C(C#N)C(C)(C)NC2=O (stereo not shown) | CHEK2 | thermal stability, DSF | 10 µM | ΔTm | 0.2 °C
Cc1noc([C@H]2C[C@@H](c3ccc(C(F)(F)F)cc3)CN(C(=O)N3CCS(=O)(=O)C3)C2)n1 | CHEK2 | cell-free assay, competition with immobilised ligand | 1 µM | remaining binding | 100%
Cn1c2c(Cl)c(Cl)ccc2c2cc(N)[nH]c(=O)c21 | CHEK2 | thermal stability, DSF | 10 µM | ΔTm | 0.1 °C
CN(C)C1CCN(CC#Cc2nn(C3CCCC3)c3nc(NCc4ccccc4)ncc23)C1 (stereo not shown) | CHEK2 | enzyme activity, inhibitor, FRET | 0.1 µM | inhibition | 6%
